Screening data deposited in PubChem BioAssay by Johns Hopkins Ion Channel Center.
KCNQ1 inh: inhibitors of human KCNQ1 channel, primary screen, cell-based, thallium flux, high-throughput. B-score at 10 µM. hit rate 1.3% among 310,000. CHO-K1 KCNQ1, FluxOR thallium flux fluorescence; stronger effect = higher value;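 active means compounds whose thallium flux B-score, printed positive for inhibition, exceeds three library SD while starting fluorescence stays within three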;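 further: channel opened by potassium depolarization with thallium stimulus after 20 min compound exposure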
Target sequence (P51787 whole entry, looked up): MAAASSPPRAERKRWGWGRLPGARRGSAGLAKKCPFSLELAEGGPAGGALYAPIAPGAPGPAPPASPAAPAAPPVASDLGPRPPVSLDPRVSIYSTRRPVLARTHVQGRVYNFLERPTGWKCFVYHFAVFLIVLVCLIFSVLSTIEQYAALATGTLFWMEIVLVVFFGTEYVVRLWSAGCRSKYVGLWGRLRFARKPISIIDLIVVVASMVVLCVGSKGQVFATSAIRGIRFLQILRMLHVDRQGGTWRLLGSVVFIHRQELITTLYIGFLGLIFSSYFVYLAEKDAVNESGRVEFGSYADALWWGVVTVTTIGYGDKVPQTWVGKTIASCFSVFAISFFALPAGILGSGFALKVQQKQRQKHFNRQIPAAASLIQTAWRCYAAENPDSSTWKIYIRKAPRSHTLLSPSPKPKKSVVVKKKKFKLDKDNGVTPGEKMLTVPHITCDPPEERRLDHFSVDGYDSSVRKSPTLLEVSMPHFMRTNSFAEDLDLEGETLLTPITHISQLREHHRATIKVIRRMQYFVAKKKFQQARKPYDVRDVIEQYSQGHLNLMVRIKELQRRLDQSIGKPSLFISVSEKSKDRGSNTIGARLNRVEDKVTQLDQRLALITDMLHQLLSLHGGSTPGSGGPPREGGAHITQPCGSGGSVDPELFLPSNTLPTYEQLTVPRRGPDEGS
KCNK9 block: KCNK9 potassium channel inhibitors, primary screen, HEK293 cells, thallium flux; FluxOR thallium flux fluorescence; stronger effect = lower value; hit rate 1.2% among 310,000; Potassium channel subfamily K member 9 (Homo sapiens), Q9NPC2; AID 488922, 2010; B-score at 10 µM;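 active means ratio B-score over 3 SD below the library mean, with starting fluorescence within 5 SD of its mean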;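 further: negative B-score means less thallium flux so channel inhibition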
KCNQ1 act: potentiators or activators of KCNQ1 channel, primary screen, cell-based, thallium flux, high-throughput; B-score at 10 µM; hit rate 0.35% among 310,000; CHO-K1 KCNQ1, thallium flux FluxOR fluorescence; stronger effect = higher value; Potassium voltage-gated channel subfamily KQT member 1 (Homo sapiens), P51787;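 active means fluorescence ratio B-score, a plate-corrected score, at least three library SD, with initial intensity B-score within 5 SD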
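Test system: CHO-K1 cells stably expressing KCNQ1 / Medium: assay buffer / Also added: depolarizing K+/Tl+ stimulus, K2SO4 and Tl2SO4 each 12.5 mM in 5x stock / Incubation: 90 min dye loading and 20 min compound exposure, both at room temperature / Signal: thallium influx via FluxOR fluorescence, kinetic imaging / Evaluation: B score of baseline-normalized fluorescence ratio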
hERG rescue: hERG rescue from dofetilide block, primary screen, cell-based, CHO-hERG, FluxOR thallium flux, dofetilide IC70 | hit rate 0.51% among 310,000 | activation (rescue from dofetilide block), less the hit threshold, % at 10 µM | dofetilide IC70 present | AID 1511, 2009 | Voltage-gated inwardly rectifying potassium channel KCNH2 (Homo sapiens), Q12809;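 active means activation above the mean of controls blocked by dofetilide plus 5 SD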;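 further: thallium influx through hERG after potassium depolarization seen as dye fluorescence rise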
KCNK3 inh: human KCNK3 channel inhibitors, primary screen, CHO cells, FluxOR thallium flux, B-score | FluxOR fluorescence; stronger effect = lower value | B-score at 10 µM | hit rate 0.84% among 340,000 | AID 602410, 2012;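 active means B-score under library mean minus 4 SD, starting fluorescence ratio at most library mean plus 5 SD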;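 further: more negative B-score means stronger inhibition of thallium flux through KCNK3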
Numbers stand for hits; n = inactive; x = no result shown. Compounds with a hit are over-represented: about 3.1% of the library has one in this group of screens.

SMILES	KCNQ1 inh	KCNK9 block	KCNQ1 act	hERG rescue	KCNK3 inh
C=CCSc1nc(Oc2ccccc2)c2sccc2n1	6	n	n	n	n
O=c1c2cc(Cl)ccc2nc(-c2ccc([N+](=O)[O-])cc2)n1O	n	n	13	21	n
Cc1ccc2nc(NC(=O)C3CCN(S(=O)(=O)c4cc([N+](=O)[O-])ccc4Cl)CC3)sc2c1	9	n	n	n	n
CC(=O)Nc1ccc(S(=O)(=O)NC2=NCN(C)CN2)cc1	n	n	n	n	n
CN1Cc2sc(NC(=S)NC(=O)c3ccccc3)c(C#N)c2CC1(C)C	8	n	n	n	n
COc1ccc(OC)c(S(=O)(=O)Oc2ccc(N)c3ccccc23)c1	n	n	n	n	n
CCCCCC(=O)NC(NC(=S)NC1CCS(=O)(=O)C1)C(Cl)(Cl)Cl (stereo not drawn)	n	n	n	5.6	n
O=C(c1ccc(S(=O)(=O)N2CCCCCC2)cc1)N1CCN(c2ccccc2)CC1	n	n	n	n	n
CCC1CCCCN1S(=O)(=O)c1ccc(NC(=O)c2snnc2C)cc1 (stereo not drawn)	n	n	n	n	n
CN(C)c1ccsc1C(=O)NNS(=O)(=O)c1ccc(Cl)cc1	n	n	n	n	n
COc1ccc(-c2c[n+]3c4n2CCCCC4=C(c2ccccc2)C3)cc1	7	n	n	n	n
COc1cc(CNCCCN2CCOCC2)ccc1OCC(=O)NC(C)(C)C	n	n	n	n	n
CC(C)NC(=O)N1c2ccccc2Sc2ccccc21	n	n	n	n	n
N#Cc1ccc(COC(=O)c2ccccn2)cc1	n	n	n	n	x
Cn1ncc(N=Cc2c(O)ccc3ccccc23)c1C(=O)Nc1cccc(Cl)c1	n	-7.4	n	n	n
O=C1NN=C(c2ccccc2)C1Cc1ccccc1 (stereo not drawn)	x	x	x	x	n
CSC(=S)N/N=C(\C)c1ccc(Br)cc1	n	n	41	n	n
CCOC(=O)/C(=N\Nc1ccccc1Cl)N1CCN(Cc2ccccc2)CC1	7	-8	n	n	n
COc1ccc(N/C=C(\C#N)c2nc3ccccc3n2C)c(OC)c1	n	-7	n	n	n
CN(CC(=O)Nc1ccccc1C(F)(F)F)C(=O)c1ccc2c(=O)n3c(nc2c1)CCC3	x	x	x	x	n
CCCCCn1c(NC(=O)c2ccco2)c(S(=O)(=O)c2ccc(C)cc2)c2nc3ccccc3nc21	10	n	n	n	n
O=C(COC(=O)CSc1ccc(Cl)cc1)Nc1ccc2[nH]c(=O)[nH]c2c1	x	x	x	x	n
O=C(N/N=C/c1cccnc1)c1cc(Br)ccc1O	n	n	n	n	n
NC(=O)c1ccccc1NC(=O)/C=C/C(=O)O	n	n	n	15	n
Cc1cc(N2CCN(C)CC2)ccc1NC(=O)c1c2c(nc3ccccc13)CCN(Cc1ccccc1)C2	n	n	n	n	n
SMILES	KCNQ1 inh	KCNK9 block	KCNQ1 act	hERG rescue	KCNK3 inh
CCOC(=O)/C(C#N)=C/C=C1/C=CC=CN1C	n	n	n	n	n
COc1cccc(COC(=O)CCNC(=O)c2ccc(Cl)cc2)c1OC	n	n	n	n	n
COc1ccc(S(=O)(=O)NC2(C(F)(F)F)N=C(c3ccccc3)NC2=O)cc1 (stereo not drawn)	n	-7.9	n	n	n
CC(C)c1ccc(NC(=O)/C(C#N)=C/c2ccncc2)cc1	n	n	8	n	n
CCOC(=O)c1cccc(C(=O)Nc2nc3ccc(OC)cc3s2)n1	n	n	9	n	n
Cc1cccc(OCc2nnc(SCC(=O)N(c3ccccc3)C3CCS(=O)(=O)C3)o2)c1 (stereo not drawn)	x	x	x	x	n
COC(=O)C1=C(C)Nc2nnnn2C1c1ccc(Cl)cc1Cl (stereo not drawn)	n	n	18	n	n
Cc1onc(-c2c(Cl)cccc2Cl)c1C(=O)n1nnc2ccccc21	n	n	n	4.8	x
COc1ccc(OC)c(/C=C2\SC(N3CCCC(C)C3)=NC2=O)c1 (stereo not drawn)	7	n	n	n	n
